# Screens (PubChem BioAssay)
# PERK inhibitor = block of dimerizer-induced PERK translation repression, primary screen, PERK inhibitor project, CHO PERK-DD cells, SEAP luminescence, HTS; Eukaryotic translation initiation factor 2-alpha kinase 3 (Homo sapiens), Q9NZJ5; 220,000 compounds, 0.17% hits; CHO PERK-DD fusion, SEAP luminescence translation reporter; inhibition, % at 5.6 µM; AID 1416, 2008;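 active means inhibition above the mean inhibition of all tested compounds plus 3 SD, set separately per screening campaign, cut at about 2.9% in these data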;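 further: PERK kinase domain activated by AP20187 dimerizer at 100 nM; 0% = DMSO with dimerizer and 100% = rapamycin at 8.4 µM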
# Runt-CBFb FRET = inhibitors of RUNX1 Runt–CBFb binding, primary screen, biochemical, FRET, Cerulean-Runt, Venus-CBFb, uHTS | inhibition, % at 20 µM | Cerulean-Runt/Venus-CBFb FRET ratio 530/480, 1 h | AID 1496, 2009 | Runt-related transcription factor 1 (Homo sapiens) + Core-binding factor subunit beta … | 220,000 compounds, 0.46% hits;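 active means inhibition over about 50% at 20 µM in the single-dose screen, limit read from the data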;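 further: 0% = DMSO wells and 100% = excess unlabeled CBFb competitor control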
# Target sequence (Q01196 whole entry, looked up): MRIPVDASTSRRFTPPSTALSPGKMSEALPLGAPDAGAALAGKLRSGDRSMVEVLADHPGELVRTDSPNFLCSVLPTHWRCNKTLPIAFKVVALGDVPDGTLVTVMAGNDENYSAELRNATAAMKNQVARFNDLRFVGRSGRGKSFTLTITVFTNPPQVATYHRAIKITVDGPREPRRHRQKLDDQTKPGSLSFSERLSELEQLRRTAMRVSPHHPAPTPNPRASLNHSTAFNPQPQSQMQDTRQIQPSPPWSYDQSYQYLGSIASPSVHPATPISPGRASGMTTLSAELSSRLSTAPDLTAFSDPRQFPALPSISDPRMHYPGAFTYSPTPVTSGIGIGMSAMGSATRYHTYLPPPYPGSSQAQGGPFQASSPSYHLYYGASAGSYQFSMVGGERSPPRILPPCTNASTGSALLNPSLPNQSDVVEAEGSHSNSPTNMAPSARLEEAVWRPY
# Target sequence (Q13951 whole entry, looked up): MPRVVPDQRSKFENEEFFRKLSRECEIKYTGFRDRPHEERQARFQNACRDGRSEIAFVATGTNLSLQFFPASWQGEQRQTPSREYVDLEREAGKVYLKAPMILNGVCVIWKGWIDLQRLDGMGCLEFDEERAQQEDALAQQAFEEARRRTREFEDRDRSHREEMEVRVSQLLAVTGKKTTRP
#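 test system = Cerulean-Runt domain fusion protein, energy donor | probe or stimulus = Venus-CBFb binding partner, 100 nM | incubation = two 1 h room-temperature incubations shielded from light | detection = fluorescence energy transfer, 422 nm excitation, 530/480 nm emission | measure = loss of energy transfer signal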
# Hck Nef HTS = inhibitors of Nef-activated human Hck kinase, primary screen, biochemical, Z-Lyte FRET, 384-well, Hck-YEEI | Tyrosine-protein kinase HCK (Homo sapiens), P08631 | Recombinant Hck-YEEI plus Nef, Z-Lyte FRET kinase assay | inhibition, % at 20 µM | 220,000 compounds, 0.68% hits | AID 463187, 2010;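 active means Hck-Nef kinase inhibition above about 50%, limit read from the data; inactive means inhibition below that limit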;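 further: 0% = DMSO with Hck plus Nef and 100% = Hck alone without Nef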
# eIF4E-4G inh = eIF4E–eIF4G protein interaction inhibitors, primary screen, biochemical, uHTS, TR-FRET, eIF4GI fragment; 220,000 compounds, 0.37% hits; Eukaryotic translation initiation factor 4E (Mus musculus) + Eukaryotic translation …; AID 782, 2007; inhibition, % at 21.7 µM; TR-FRET eIF4E-eIF4GI(517-606) binding, 2 h;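 active means inhibition above about 30%, limit read from the data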;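 further: 0% = full FRET control wells and 100% = background wells lacking eIF4GI fragment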
# Runt-SMMHC FRET = inhibitors of RUNX1 Runt–CBFb-SMMHC binding, primary screen, biochemical, FRET, Cerulean-Runt, Venus-CBFb-SMMHC, uHTS; Runt-related transcription factor 1 (Homo sapiens) + Core-binding factor subunit beta …; Cerulean-Runt/Venus-CBFb-SMMHC FRET ratio 530/480, 1 h; 220,000 compounds, 0.74% hits; inhibition, % at 20 µM;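 active means mean inhibition across duplicate retests at 20 µM reaching about 50%, limit read from the data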;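 further: 0% = DMSO wells and 100% = wells with excess untagged CBFb-SMMHC; inhibitors lower the FRET ratio by blocking Runt binding to CBFb-SMMHC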
# RanGTP-Impb inh = inhibitors of RanGTP-importin-beta interaction, primary screen, biochemical, FRET, CFP-Ran, YFP-importin-beta, homogeneous; Ran GTPase (GTP-bound) - importin-beta complex; cell-free CFP-Ran/YFP-importin-beta FRET ratio; inhibition, % (concentration not given with the values); 300,000 compounds, 1.1% hits; AID 2216, 2009;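 active means more than half of the replicate wells show a fall in the fluorescence ratio signal beyond about 16%, limit read from the data, passing the limit was not always enough; inconclusive means exactly half of the replicate wells pass the set limit; inactive means fewer than half of replicates pass the limit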;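 further: 0% = DMSO wells and 100% = Ran loaded with GDP instead of GTP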
# An asterisk follows results filed as active; ? = inconclusive; · = no result given. An excerpt weighted towards active compounds, which were near 2.2% of everything screened.
SMILES,PERK inhibitor,Runt-CBFb FRET,Hck Nef HTS,eIF4E-4G inh,Runt-SMMHC FRET,RanGTP-Impb inh
O=C(CNC(=O)Cn1ccc2ccccc2c1=O)NCCCN1CCN(c2cccc(Cl)c2)CC1,0,-2,0,6,-8,21*
COC(=O)c1ccc2c(=O)n(CCCCCC(=O)NCc3ccc4c(c3)OCO4)c(=O)[nH]c2c1,-1,0,3,-4,2,35*
Cc1cnc(C(=O)N2CCN(c3ccc(C(F)(F)F)cn3)CC2)cn1,1,-2,2,5,-2,-2
O=S(=O)(c1ccc(N2CCC(c3ccc(Cl)cc3)=N2)cc1)N(CCO)CCO,0,48,82*,-1,108*,?
O=C(O)CC(Cn1[nH]nnc1=S)c1ccccc1 (stereo not drawn),-1,4,-22,-6,-1,-1
CC(C)c1ccccc1NC(=S)N1CCN(S(=O)(=O)c2cccs2)CC1,2,-1,12,0,-1,-1
CCN(CC)S(=O)(=O)c1cccc(NC(=O)CSc2nnc(N)s2)c1,0,0,8,-1,-2,30*
COC(=O)C1=CN(c2cc(C)cc(C)c2)C=C(C(=O)OC)C1c1cccc(F)c1,·,·,·,·,·,4
COc1ccc(CCNC(=O)CCCCCn2c(SCC(N)=O)nc3cc4c(cc3c2=O)OCO4)cc1OC,-1,1,35,1,2,-1
Cc1cc(NC(=O)c2cccs2)ccc1NC(=O)Cc1ccccc1,2,-1,29,1,0,1
CN(C)c1ccc(/C=N/NC(=O)CNC(=O)c2ccco2)cc1,1,1,17,6,8,-3
CCCN1CCc2c(sc(NC(=O)c3ccc(S(=O)(=O)N4CCN(C(=O)OCC)CC4)cc3)c2C(N)=O)C1,·,·,·,·,·,96*
Cc1ccc(C2c3sc(=O)[nH]c3SC3C4CC(C5C(=O)N(C(C)C(=O)O)C(=O)C45)C23)cc1 (stereo not drawn),0,27,5,-19,4,58*
COc1ccc(-c2nn(-c3ccccc3)cc2/C=N/Nc2ccc(Cl)c(C(=O)O)c2)cc1OC,0,-1,25,-3,-3,-3
CCN(CC)CCCN1C=C2C(=O)C(C)(OC(=O)CCc3ccccc3)C(=O)C=C2C=C1c1ccc(C#N)cc1 (stereo not drawn),·,36,18,1,51*,0
CCC1=NC(c2ccc(OC)cc2OC)N(O)C1(C)C (stereo not drawn),1,3,1,-8,1,6
CN(C)NC(=S)NC1CC2CCC1C2 (stereo not drawn),-1,-2,19,90*,2,3
COc1ccc(/C=N/n2c(-c3cccs3)n[nH]c2=S)cc1,1,6,1,33*,12,4
COc1ccc(-n2c(=O)c3ccccc3n(CC(=O)NC3CCCCC3)c2=O)cc1OC,0,1,27,1,2,2
O=[N+]([O-])c1ccc(O)c(N=Cc2sc3ccccc3c2O)c1,1,16,3,-2,48,38*
Cn1c(=N)c(S(=O)(=O)c2ccc(Cl)cc2)cc2c(=O)n3ccccc3nc21,1,·,2,·,·,·
CC(C)c1cc(C(=O)N2CCCC(C(=O)c3ccc4ccccc4c3)C2)on1 (stereo not drawn),2.9*,-4,-3,3,-1,-1
O=C1Nc2ccccc2C(=O)C1(Cl)Cc1ccccc1 (stereo not drawn),0,18,-4,38*,16,5
S=C(Nc1cccc(Cl)c1Cl)N1CCC2(CC1)OCCO2,-1,0,16,91*,-2,-2
CCOc1ccc2[nH]c(=O)c(CN(CCN3CCCC3)C(=S)Nc3ccccc3OCC)cc2c1,0,11,19,3,0,-1
SMILES,PERK inhibitor,Runt-CBFb FRET,Hck Nef HTS,eIF4E-4G inh,Runt-SMMHC FRET,RanGTP-Impb inh
Cc1ccc2nc(NCCCO)nc(-c3ccccc3)c2c1,-1,29,6,6,59,30*
Cc1cc(=O)oc2cc(OC(C)C(=O)O)c(Cl)cc12 (stereo not drawn),1,0,1,2,47,-2
COc1ccc(CC(=O)Nc2ccc(C(=O)O)cc2NC(=O)Cc2ccc(OC)cc2)cc1,2,-2,16,1,0,5
CC1(C)Cc2ccccc2C(/C(=N\Nc2cccc(Cl)c2)C(N)=O)=N1,0,-5,26,4,-4,-3
COc1cccc(CC2(CO)CCN(S(=O)(=O)N(C)C)CC2)c1,1,0,7,4,-5,18*
Cc1cccc(/C=N/n2c(-c3ccco3)n[nH]c2=S)c1,3.5*,14,-45,14,11,-5
COCCOC(=O)c1c(NC(=O)CN2CCc3ccccc32)sc(C(N)=O)c1C,1,-1,8,0,2,1
CCn1c(O)c(/C=N/n2cnnc2)sc1=S,1,20,-2,1,3,1
CCCn1nc(NC(=O)c2ccccn2)c2cc3cc(C)ccc3nc21,-3,48,12,-3,94*,103*
CCN(C(=O)c1cc2c(=O)n3cccc(C)c3nc2n1CCCOC)C1CCCCC1,·,·,·,·,·,7
S=C(Nc1ccc(N2CCOCC2)cc1)Nc1ccc2nc(-c3ccco3)c(-c3ccco3)nc2c1,1,-95,1,-5,-388,20*
Cc1cc(C)cc(Oc2nc3ccccn3c(=O)c2/C=C(\C#N)C(=O)NC2CCS(=O)(=O)C2)c1 (stereo not drawn),1,88*,20,-2,60*,?
O=C(NCc1ccco1)c1cnn2c1NC(c1ccc(Br)cc1)CC2C(F)(F)F (stereo not drawn),0,0,1,4,7,25*
CC(C)C[C@H](NC(=O)N1CCn2c1nc1ccccc12)C(=O)NCC1CCCO1 (stereo partly drawn),·,·,·,·,·,21*
Cc1nc(N)c(C#N)c(-c2ccccc2)c1C,1,-1,1,2,2,2
CC1(C)CC(=O)C2=C(C1)OC1=C(C(=O)CC(C)(C)C1)C2c1ccc(O)cc1O,2,6,0,8,42,93*
CCOc1ccccc1N(CC(=O)NC(C)(C)C)C(=O)CCC(=O)Nc1nccs1,·,·,·,·,·,-1
Cc1ccc(S(=O)(=O)N[C@H](C(=O)Oc2ccc3c(C(F)(F)F)cc(=O)oc3c2)c2ccccc2)cc1,0,11,-1,-5,78*,33*
